# Compound activity as filed in PubChem.
# The list is not random: actives were taken first. Their share in the collection is about 2.3%.
# MEKK3 PB1 HTS: raises or lowers MEK5 binding to the human MEKK3 PB1 domain; hit rate 1.4% among 290,000; Q99759; binding response (% of control), % at 10 µM; bead-based flow cytometry, Alexa488-MEK5 binding to MEKK3; actives lie on both sides; 0 = blocked by unlabeled MEK5, 100 = vehicle; AID 1529;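 active = binding response more than 3 SD above or below the average of its plate-row segment, actives on both sides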;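 also: Alexa488 bead fluorescence after subtracting the streptavidin-only scavenger bead signal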
# Target sequence (Q99759 whole entry, looked up, the tested form may be a part): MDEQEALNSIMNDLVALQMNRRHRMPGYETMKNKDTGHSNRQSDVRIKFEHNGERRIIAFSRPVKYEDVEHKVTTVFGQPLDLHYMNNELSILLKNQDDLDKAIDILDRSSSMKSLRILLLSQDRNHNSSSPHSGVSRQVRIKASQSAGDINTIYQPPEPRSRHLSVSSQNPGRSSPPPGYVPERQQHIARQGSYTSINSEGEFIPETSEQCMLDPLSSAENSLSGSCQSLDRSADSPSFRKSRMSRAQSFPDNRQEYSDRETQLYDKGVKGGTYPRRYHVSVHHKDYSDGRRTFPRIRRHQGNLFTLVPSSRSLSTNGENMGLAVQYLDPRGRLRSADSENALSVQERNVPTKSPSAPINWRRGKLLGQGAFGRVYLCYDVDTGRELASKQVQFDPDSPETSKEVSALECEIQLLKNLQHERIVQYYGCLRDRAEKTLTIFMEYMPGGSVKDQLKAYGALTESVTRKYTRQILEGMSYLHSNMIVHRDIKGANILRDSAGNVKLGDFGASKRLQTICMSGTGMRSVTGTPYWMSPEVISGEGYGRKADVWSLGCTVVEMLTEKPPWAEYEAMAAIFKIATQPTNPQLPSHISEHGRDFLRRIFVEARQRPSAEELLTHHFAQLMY
# MEKK2wt PB1 HTS: raises or lowers MEK5 binding to wildtype human MEKK2 PB1 domain | AID 1531 | binding response (% of control), % at 10 µM | hit rate 1.1% among 290,000 | bead flow cytometry, Alexa488-MEK5 binding to MEKK2 WT; actives lie on both sides | Q9Y2U5; in the data active = binding response below about 67% or above about 130%
# ABCG2 block: blocks JC-1 efflux by human ABCG2 transporter. Q9UNQ0. IgMXP3 cells, flow cytometry. inhibition, % at 6.6 µM. hit rate 0.1% among 190,000. AID 1325;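 active = inhibition above 80%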;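 also: 0% = DMSO and 100% = nicardipine control wells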
#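 Times: 10 min at 25 °C | Test system: Two drug-resistant human cell lines, ABCG2 and ABCB1 | Quantity: 3 million cells/mL final, two lines in 1:1 ratio | Signal: Flow cytometry, 530 nm JC-1 signal | Dosing: Compound at 6.6 µM | Controls: Nicardipine and DMSO wells | Reagent: JC-1 as fluorescent efflux pump substrate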
# MEKK2 mut-MEK5: signal of MEK5 binding to mutant human MEKK2 PB1 domain | bead flow cytometry, Alexa488-MEK5 binding to MEKK2 mutant | hit rate 0.35% among 290,000 | percent response, % at 10 µM | AID 1530; in the data active = percent response above about 24%, passing the limit was not always enough
# ABCB1 block: blocks JC-1 efflux by human ABCB1 transporter | P08183 | CCRF-Adr cells, flow cytometry | inhibition, % at 6.6 µM | hit rate 0.067% among 190,000; in the data active = inhibition above about 40%;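 also: 0% = vehicle and 100% = reference inhibitor; higher value means more JC-1 retained so stronger ABCB1 efflux block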
# MEKK2wt confirm: raises or lowers MEK5 binding to wildtype human MEKK2, retest; shares compounds with MEKK3 PB1 HTS; bead flow cytometry, Alexa488-MEK5 binding to MEKK2 WT; actives lie on both sides; binding response (% of control), % at 10 µM; hit rate 2.4% among 5,900; in the data active = binding response below about 16% or above about 210%; inactive = in between
# MEKK2mut confirm: signal of MEK5 binding to mutant human MEKK2, retest; shares compounds with MEKK3 PB1 HTS; bead flow cytometry, Alexa488-MEK5 binding to MEKK2 mutant; percent response, % at 10 µM; hit rate 2% among 5,900; AID 1893; in the data active = percent response mostly above about 71%, no sharp cut-off; inactive = mostly below about 38%;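 also: higher means compound restores mutant binding toward wildtype level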
# MEKK3-MEK5 inh: confirmation of inhibitors of MEK5 binding to human MEKK3; shares compounds with MEKK3 PB1 HTS; bead flow cytometry, Alexa488-MEK5 binding to MEKK3; stronger effect = lower value; binding response (% of control), % at 10 µM; hit rate 1.8% among 5,900;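 active = binding response below 72% of control, or above a set upper limit, though filed actives all read lower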;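 also: 100% = DMSO only wells and 0% = binding blocked by excess unlabeled MEK5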
# Active calls of the source: *; . = not tested or not shown; [ ] = dose if it differs, or a comment.
SMILES,MEKK3 PB1 HTS,MEKK2wt PB1 HTS,ABCG2 block,MEKK2 mut-MEK5,ABCB1 block,MEKK2wt confirm,MEKK2mut confirm,MEKK3-MEK5 inh
O=C(N/N=C/c1ccccc1)NC1CCCCC1,67*[inhibitor],102,2,0,0,95,-4,93
COc1ccc(NC(=O)CCNC(=O)c2ccco2)c(OC)c1,104,101,.,1,.,.,.,.
O=S(=O)(c1ccccc1)N1N=C(c2ccccc2)CC1c1ccco1 (configuration not stated),93,87,.,-11,.,.,.,.
CN1CCN(c2ccc(Cl)cc2NC(=O)c2cccc(S(=O)(=O)N(C)C)c2)CC1,105,126,6,19,1,.,.,.
Cc1ccc(NC(=S)NCC2CCCO2)cc1 (configuration not stated),102,100,2,10,1,.,.,.
CCCCN(C)CC(O)Cn1cc(/C=C/C(=O)c2cccs2)c2ccccc21 (configuration not stated),105,131,4,2,12,.,.,.
CC1(C)CC(C)(O)N(Cc2ccccc2)C(=S)N1 (configuration not stated),133*,112,7,1,1,101,2,101
CSCCC(NC(=O)c1cccc(C)c1)C(=O)Nc1sccc1C(N)=O (configuration not stated),94,92,.,0,.,.,.,.
O=C(c1ccc(Cl)cc1)C1CCN(CC(=O)N2CCCCC2)CC1,98,96,.,0,.,.,.,.
N#C/C(=C\c1ccc(OCc2ccccc2)cc1)C(N)=O,131*,114,1,1,0,93,-2,93
COc1cc(O)c(C(CCN2CCOCC2)c2cc(OC)c(OC)c(OC)c2)c(OC)c1 (configuration not stated),119,142*,.,3,.,98,-8,97
COc1cc(C(C)=O)ccc1COc1ccc(C(=O)OCC(N)=O)cc1OC,72*[inhibitor],98,-1,-1,-1,110,12,107
O=C(O)c1ccc(S(=O)(=O)N2CCC(NC(=O)C3CCCCC3)CC2)cc1,103,96,.,0,.,.,.,.
CCN(CC)c1ccc(C(=O)NNC(=O)CCl)cc1,42*[inhibitor],46*[inhibitor],4,-18,1,105,5,106
COc1ccc([N+](=O)[O-])cc1NC(=O)CCS(=O)(=O)c1ccc(Br)cc1,97,103,.,-5,.,.,.,.
O=C1c2cccc3cccc(c23)C(=O)N1CC1CCN(CC(O)COCc2ccc3c(c2)OCO3)CC1 (configuration not stated),105,128,4,0,1,.,.,.
CCN1CCN(c2ccc(NC(=O)CCc3c(C)nc4c(-c5ccccc5)c(C)nn4c3C)cc2)CC1,107,138*,1,23,0,113,13,94
CC(=O)c1ccc(NC(=O)Cn2cnc(S(=O)(=O)N3CCc4ccccc43)c2)cc1,102,103,.,2,.,.,.,.
COc1ccc(C2c3ccc(O)cc3Oc3ncn(Cc4ccco4)c(=N)c32)cc1OC (configuration not stated),99,108,.,3,.,.,.,.
Cc1cc2nc3c(nc2cc1C)CCCC3,103,107,.,8,.,.,.,.
CCc1ccc(N=CC23c4ccccc4C(c4ccccc42)C2C(=O)N(c4ccc(OC)cc4)C(=O)C23)cc1 (configuration not stated),81*[inhibitor],81,2,-4,1,94,-4,95
O=C(CNS(=O)(=O)c1cccs1)NCCc1ccc(Cl)cc1,102,100,.,6,.,.,.,.
Cc1sc2ncn(CC(=O)NCC(=O)N3CCN(c4ccccc4F)CC3)c(=O)c2c1C,98,98,.,3,.,.,.,.
CC1(C)Cc2nc(N3CCOCC3)c(C#N)cc2CO1,112,106,0,2,0,.,.,.
O=[N+]([O-])c1ccc2sc(SCc3nc4ccccn4c3Br)nc2c1,138*,104,-1,0,0,102,-2,102
SMILES,MEKK3 PB1 HTS,MEKK2wt PB1 HTS,ABCG2 block,MEKK2 mut-MEK5,ABCB1 block,MEKK2wt confirm,MEKK2mut confirm,MEKK3-MEK5 inh
Cc1cc(C)cc(N(CC(=O)Nc2ccccc2-c2ccccc2)S(=O)(=O)c2ccccc2)c1,134*,107,18,0,6,98,-4,102
CCOC(=O)Cc1csc(NC(=O)/C=C/c2cccc(Br)c2)n1,44*[inhibitor],47*[inhibitor],8,-17,0,101,-3,101
CCOc1cccc2sc(N(CCCN(C)C)C(=O)Cc3ccccc3)nc12,128,180*,0,75*,1,133,31,113
COc1ccc(CCNC(=O)c2ccc(CS(=O)Cc3ccc(C)cc3)o2)cc1OC (configuration not stated),99,101,.,0,.,.,.,.
Cc1cc(-c2nnc(CCC(=O)NCc3cc(F)cc(C(F)(F)F)c3)o2)no1,102,106,.,5,.,.,.,.
Cc1ccc(CCNC(=O)C2CCCN(S(=O)(=O)N3CC(C)CC(C)C3)C2)cc1 (configuration not stated),101,96,.,-1,.,.,.,.
Cc1ccc(C(=O)C[n+]2cccc3cc(C)ccc32)cc1,25*[inhibitor],.,-1,.,1,102,-4,97
COc1ccc(NC(=O)c2cc(-c3cc(C)cc(C)c3O)n[nH]2)cc1Cl,107,167*,0,9,0,150,16,102
CNc1nc(Nc2ccc([N+](=O)[O-])cc2)nc(OCC(F)(F)F)n1,107,109,.,8,.,.,.,.
CCO[C@@H]1OC(C(=O)NC2CC2)=C[C@H](c2c[nH]c3ccccc23)[C@H]1CCCO,82*[inhibitor],111,.,1,.,99,-7,103
COCCCNCCCCSc1ccc(Cl)cc1,52*[inhibitor],93,0,-1,0,104,4,101
Cc1ccc(C(=O)Nn2c(O)c(C=C3N=c4ccccc4=N3)sc2=S)cc1,72,39*[inhibitor],-4,-6,-1,39,-30,91
Cc1cc(Cl)ccc1OCC(=O)Nn1c(C)ccc1C,128*,123,4,9,1,96,-1,100
CC(NCc1ccc(OCc2ccc(Cl)cc2)cc1)C(O)c1ccccc1 (configuration not stated),94,144*,1,4,1,160,33,96
Cc1nn(C)cc1CNC(=O)c1cccc(Br)c1,122*,96,0,8,0,99,2,97
Cn1c(=O)c2sccc2n2c(CCCC(=O)NCCc3ccccc3)nnc12,102,98,.,-7,.,.,.,.
Cc1ccc2nc(CSc3nc(C)ccc3C#N)[nH]c2c1,109,107,-1,10,0,.,.,.
O=S(=O)(NCCOc1ccc(F)cc1)c1ccc2c(c1)OCCO2,2.0*[inhibitor],2.0*[inhibitor],0,-18,0,107,1,107
